Bioassay records (PubChem)
Hep lipid drop = hepatic lipid droplet formation modulation; AML12 mouse hepatocytes, oleate lipid droplets, BODIPY imaging; inhibition, % at 6.5 µM; hit rate 0.4% among 240,000; AID 1656;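 active = lipid droplet intensity inhibited by at least 50%, with more than 500 cells counted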
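material = mouse AML12 hepatocyte cell line, fixed after treatment | also added = 100 µM oleic acid challenge | doses = compound at 6.5 µM only | schedule = overnight exposure | technique = Image-based BODIPY and DAPI two-channel analysis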
CHOP inh = CHOP inhibition in unfolded protein response | CHO-K1 CHOP-promoter luciferase, tunicamycin-induced, 15-18 h | inhibition, % at 10 µM | hit rate 3.8% among 220,000;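 active = compounds that reduced the stress-induced luciferase reporter signal by more than about 70% of percent inhibition, limit read from the data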
ANO1 activ = activates or potentiates the mouse TMEM16A chloride channel. Q8BHY3. HEK293 TMEM16A/YFP-H148Q/I152L, iodide quench fluorescence; stronger effect = lower value. B-score at 10 µM. hit rate 0.3% among 340,000. AID 623877;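 active = fluorescence-ratio B-score plate-corrected deviation score at least 3 library SD below zero, with starting fluorescence score within 5 deviations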;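 note: channel opened by trigger with iodide after compound preincubation; score built on the fluorescence ratio of max minus min over baseline; more negative score means more quench and so TMEM16A activation or potentiation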
Target sequence (Q8BHY3 whole entry, looked up): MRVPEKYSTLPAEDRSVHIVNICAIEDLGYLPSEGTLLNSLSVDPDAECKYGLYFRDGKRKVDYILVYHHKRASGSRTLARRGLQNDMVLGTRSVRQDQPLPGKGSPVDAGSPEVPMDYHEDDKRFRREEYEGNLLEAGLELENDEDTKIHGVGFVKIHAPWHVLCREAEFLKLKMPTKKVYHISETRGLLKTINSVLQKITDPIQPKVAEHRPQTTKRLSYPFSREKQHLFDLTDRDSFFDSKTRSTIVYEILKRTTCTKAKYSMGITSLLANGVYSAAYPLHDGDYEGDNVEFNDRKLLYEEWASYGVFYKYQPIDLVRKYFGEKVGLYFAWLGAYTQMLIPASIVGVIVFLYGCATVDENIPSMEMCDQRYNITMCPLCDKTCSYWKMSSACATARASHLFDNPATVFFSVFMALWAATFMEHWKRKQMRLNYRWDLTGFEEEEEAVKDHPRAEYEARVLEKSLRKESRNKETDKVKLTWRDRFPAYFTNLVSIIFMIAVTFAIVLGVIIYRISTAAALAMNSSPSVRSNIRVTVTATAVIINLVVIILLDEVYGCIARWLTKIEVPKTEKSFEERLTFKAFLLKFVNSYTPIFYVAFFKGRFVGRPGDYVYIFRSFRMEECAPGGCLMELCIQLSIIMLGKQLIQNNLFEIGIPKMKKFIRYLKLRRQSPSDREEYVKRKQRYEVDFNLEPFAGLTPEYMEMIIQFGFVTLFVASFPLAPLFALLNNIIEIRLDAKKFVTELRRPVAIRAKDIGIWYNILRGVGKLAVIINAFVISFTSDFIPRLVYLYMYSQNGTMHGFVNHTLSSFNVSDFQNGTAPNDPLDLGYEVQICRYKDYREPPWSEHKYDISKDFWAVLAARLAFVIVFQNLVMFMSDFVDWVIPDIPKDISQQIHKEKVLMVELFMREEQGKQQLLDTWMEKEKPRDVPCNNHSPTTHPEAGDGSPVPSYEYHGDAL
UPR CHOP act = apoptotic UPR (CHOP) activation; AID 449763; activation, % at 10 µM; hit rate 0.34% among 330,000; CHO-CHOP luciferase reporter, luminescence; percent of tunicamycin response over DMSO baseline;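 active = at 10 µM dose, activation of 40% or more, normalized to positive control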
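Dosing – one dose, 10 µM in 0.5% DMSO · System – CHO-CHOP cells, stable luciferase reporter of PERK-eIF2a-CHOP signalling · Input – 500 cells/well · Control set – tunicamycin 10 µg/mL final as positive, DMSO-only wells as negative · Timing – 6 h compound treatment, 37 °C · Measure – % activation vs tunicamycin · Technique – luminescence read with Steady-Glo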
TMEM16A inh = mouse TMEM16A channel inhibition, primary screen. HEK293 TMEM16A/YFP iodide influx fluorescence, ionomycin. normalized B-score (activity score, 25-100; higher = stronger inhibition) at 10 µM. Q8BHY3. AID 588511. hit rate 1.2% among 310,000;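 active = ratio plate-corrected score three or more library SD toward inhibition, starting fluorescence score within five deviations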;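 note: score derived from kinetic fluorescence span divided by baseline fluorescence per well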
UPR XBP1 act = adaptive UPR (XBP1) activation; hit rate 0.33% among 330,000; AID 463104; CHO-XBP1 luciferase reporter, IRE1-XBP1 UPR activation, luminescence; percent of tunicamycin response, DMSO as zero; activation, % at 20 µM;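 active = versus positive control, 20 µM dose yields 30% or more activation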
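Signal: luciferase luminescence; Assay system: CHO-XBP1 luciferase reporter cells; Amount: one thousand reporter cells per well; Dosing: 20 µM single concentration, DMSO 1%; Benchmarks: high control tunicamycin 10 µg/mL final, low control DMSO vehicle only; Schedule: 6 h compound exposure at 37 °C, 5% CO2; Evaluation: percent activation relative to tunicamycin reference.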
XBP1 UPR conf = adaptive UPR (XBP1) activation, confirmed; shares compounds with UPR XBP1 act; CHO-XBP1 IRE1-XBP1 luciferase reporter, luminescence; activation, % at 20 µM; hit rate 63% among 1,000; AID 485299;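 active = reporter signal at least 30% of the positive control's activation in two or more of four replicate wells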
Hits are given with their value; - = inactive; . = not tested or not shown. Hits are enriched below; roughly 4.2% of the tested compounds scored in any of these assays.

SMILES	Hep lipid drop	CHOP inh	ANO1 activ	UPR CHOP act	TMEM16A inh	UPR XBP1 act	XBP1 UPR conf
O=C(COc1ccc(Cl)cc1Cl)NN=C1c2ccccc2-c2ccccc21	-	85	-	-	-	89	96
CC(C)(O)C#Cc1ccc(C(=O)NCc2ccccc2F)cc1	-	-	-	-	-	-	.
C=CCn1c(=O)c2ccc(C(=O)NCc3ccccc3)cc2n(Cc2ccc(C)cc2)c1=O	-	79	-	-	-	44	-
Cc1ccc(NC(=O)c2cc(S(=O)(=O)N(C)C)ccc2N2CCCC2)cc1F	-	.	-	-	-	39	64
CCOC(=O)/C=c1\s/c(=C\c2ccc(C)cc2)c(=O)n1CC(=O)NCc1ccco1	-	-	-	-	-	55	-
COc1cc2c(cc1OC)C(C)N(C(=O)c1cc3n(n1)C(C(F)(F)F)CC(c1ccco1)N3)CC2 (stereo not given)	-	-	-	-	-	-	.
CCOC(=O)c1nnc(-c2ccc(C)cc2)nc1Oc1ccc(Cl)cc1Cl	.	-	-	-	-	94	124
C=CCN1C(=O)C(CC(=O)NCC)SC1=Nc1ccccc1OC (stereo not given)	-	.	-	-	-	-	.
COc1ccc(/C=C/C(=O)NC(=S)NCCc2ccc(OC)c(OC)c2)cc1	.	88	-	-	-	69	-
Cn1cccc1Cc1nnc(SCC(=O)Nc2nc3ccccc3s2)n1CCc1ccccc1	.	95	-	-	-	30	-
Cc1ccc(C(=O)CN(C(=O)c2ccc(Cl)c(Cl)c2)N2C(=O)C3CCCCC3C2=O)cc1 (stereo not given)	.	-	-	-	-	-	.
O=C(Oc1ccc(F)cc1C(=O)/C=C/c1cccs1)c1cccc([N+](=O)[O-])c1	.	-	-	-	-	38	83
CC(C)(C)c1cc(-c2nc(N)nc(N)n2)c(O)c(C(C)(C)C)c1	.	.	-	-	-	58	30
COc1ccccc1C(=O)NC(=O)CSc1nc(C)cs1	.	.	-	-	-	-	.
CC(OC(=O)Cn1nnc2ccccc21)C(=O)NC1CCCC1 (stereo not given)	-	.	-	-	-	-	.
COC(=O)c1cc([N+](=O)[O-])c(-n2ccnc2)c([N+](=O)[O-])c1	-	90	-	-	-	91	187
Brc1ccc2c(c1)C(c1ccc(N3CCOCC3)cc1)=NNC(c1cccs1)=N2	-	-	-	-	-	88	81
COc1ccc(-c2nnn(CC(=O)N3CCN(c4ccc(F)cc4)CC3)n2)cc1	-	-	-	-	-	-	.
NS(=O)(=O)c1ccc(NC(=S)NC(=O)c2ccc(-c3ccccc3)cc2)cc1	-	-	-	-	-	50	-
COC(=O)c1ccccc1NC(=O)c1cc(-c2cccs2)on1	.	75	-	-	-	32	-
C[C@H](CO)N1C[C@H](C)[C@@H](CN(C)C(=O)NC2CCCCC2)Oc2ccc(NS(=O)(=O)c3ccc(F)cc3)cc2C1=O	.	.	-	-	.	-	.
COc1cc(/C=N/NC(=O)NC23CC4CC(CC(C4)C2)C3)ccc1OCC(N)=O	-	.	-	-	-	38	-
Cc1cc(C)c2c(CCl)cc(=O)oc2c1	-	-	-	-	-	41	38
COc1ccccc1NS(=O)(=O)c1ccc(NC(C)=O)cc1	-	-	-	-	-	-	.
Cc1ccc(Cn2c(=O)n(-c3ccccc3)c(=O)c3ccc(C(=O)NCc4ccco4)cc32)cc1	-	84	-	-	-	35	31
SMILES	Hep lipid drop	CHOP inh	ANO1 activ	UPR CHOP act	TMEM16A inh	UPR XBP1 act	XBP1 UPR conf
C/C(Cl)=C\Cn1c(O)c(N=NC(N)=S)c2cc(Br)ccc21	-	-	-	-	-	84	120
O=C(/C=C/c1ccccc1F)c1cccc([N+](=O)[O-])c1	-	-	-	-	-	-	.
Cc1cccc(OCC(O)Cn2c(=N)n(Cc3ccccc3)c3ccccc32)c1 (stereo not given)	-	-	-	-	-	-	.
COc1ccc(C)cc1NCc1cc(=O)oc2cc(-c3ccccc3)c(O)cc12	-	93	-	-	-	53	-
O=[N+]([O-])c1ccc(-c2nc(Nc3cccc(O)c3)c3ccccc3n2)cc1	-	.	-	-	-	34	-
CC(=O)N1CCN(S(=O)(=O)c2ccc(Cl)cc2F)CC1	-	-	-	-	-	-	.
Cc1ccc2c(c1)c(N=NC(N)=S)c(O)n2Cc1ccccc1	-	-	-	-	-	33	41
CCCCCC(O)(c1ccccc1)C(CN1CCOCC1)c1ccccc1 (stereo not given)	-	.	-	-	-	-	.
O=C(O)COc1ccccc1/C=N/NC(=O)CNC(=O)c1ccco1	-	.	-	-	-	-	.
CCCCCCCC[n+]1c(C)n(-c2ccccc2)c2ccc(NC(C)=O)cc21	-	-	-	-	-	-	.
O=C(Nc1ncc2c(n1)CC(c1ccco1)CC2=O)c1ccccc1 (stereo not given)	-	-	-	-	-	-	.
CCOC(=O)c1c(-c2ccc(C)o2)csc1NC(=O)COC(=O)c1ccc(NC(N)=O)cc1	-	-	-	-	-	33	55
Cc1ccc2nc(/C(C#N)=C/c3ccc(O)c(O)c3)[nH]c2c1	-	.	-	-	-	43	33
CC(C(=O)Nc1nc(-c2ccc(F)cc2)cs1)N1C(=O)C2CC=CCC2C1=O (stereo not given)	.	.	-	-	.	-	.
CCCC(=O)N=c1sc2c(OC)ccc(OC)c2n1C	-	-	-	-	-	-	.
COc1ccc(N2CCN(CCCNC(=O)CN3CCN(Cc4ccccc4C)C3=O)CC2)cc1	-	-	-	-	-	-	.
CCOC(=O)c1nnc(-c2ccc(C)cc2)nc1Oc1ccccc1Cl	-	78	-	-	-	37	49
Cc1cc(C)cc(NC(=O)CSc2nnc(CNC(=O)c3ccco3)n2C)c1	.	.	-	-	.	-	.
Cn1c(SCC(=O)Nc2ccc3[nH]c(=O)[nH]c3c2)nnc1-c1ccccc1	-	.	-	-	-	-	.
CCn1cc(C(=O)N[C@H](C(=O)NCCO)C(C)C)c(=O)c2cc3c(cc21)OCO3	-	.	-	-	-	-	.
Cc1ccc(NC(=O)CCCN2C(=O)/C(=C/C=C/c3ccccc3)SC2=S)cc1	-	-	-	-	-	-	.
CCOc1cc(/C=N/NC(=O)c2cccnc2)ccc1OCC(=O)N1CCOCC1	-	-	-	-	-	-	.
Cc1ccc2c(c1)C(c1ccc(N3CCOCC3)cc1)=NNC(c1cccs1)=N2	.	-	-	-	-	62	57
Cc1ccc(Cl)cc1N1CCN(Cc2nc3c(c(=O)[nH]c(=O)n3C)n2CCc2ccccc2)CC1	-	-	-	-	-	46	55
CCOC(=O)c1c(-c2cccs2)csc1NC(C)=O	-	-	-	-	-	-	.
